In the EternaBench riboswitch data:

System: MS2 coat protein
Assay: apparent Kd, MS2 coat protein; higher = weaker binding; RNA-MaP array; FMN 200 µM where present
How it was run: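 Stalled E. coli RNA polymerase produced the designs on Illumina sequencing-chip clusters. SNAP-549-labelled MS2 coat protein was added from 0.7 or 1.5 nM, doubling to 3 µM, without and then with constant ligand, in 100 mM Tris-HCl pH 7.5, 80 mM KCl, 4 mM MgCl2, BSA, DTT, yeast tRNA and Tween-20. The apparent Kd is the median of filtered per-cluster fits of green signal normalised to red-channel RNA signal and control-cluster median Fmax.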

[1] = designed as: ON switch for flavin mononucleotide, no ligand
[2] = ligand present: flavin mononucleotide, designed as: ON switch for flavin mononucleotide
[3] = designed as: OFF switch for flavin mononucleotide, no ligand
[4] = ligand present: flavin mononucleotide, designed as: OFF switch for flavin mononucleotide

| Sequence | apparent Kd [1] [nM] | apparent Kd [2] [nM] | apparent Kd [3] [nM] | apparent Kd [4] [nM] |
| --- | --- | --- | --- | --- |
| AGAUGGUAGAGAGGAUAUCAUGUGCUGACAUGAGGAUCACCCAUGUAGGGACGUCGGUCCAAUUAUGAGAAGGCUCUACCAUCA | 81.7 | 50.8 | – | – |
| AGAUGGUAUAUAGGAUAUCAUGUGCAAACAUGAGGAUCACCCAUGUAGAGACGUCAGUCUAAUAAUGAGAAGGAUAUACCAUCU | 37.1 | 9.97 | – | – |
| AGAUGUGAACAUGAGGAUCACCCAUGUGACUAGGUUUAUUUCAGAAGGCAUUAAUAGAGAUUAUAUGAGGAUAUGAAGUUUUAA | 11.8 | 7.11 | – | – |
| AGAUUUGUACAUGAGGAUCACCCAUGUUAAUAGGUGUUUGUCAGAAGGCAUUAAGAGAGAAUUAAUGAGGAUAUGAAGUUUCAU | 59.2 | 36.2 | – | – |
| AGAUUUUUUACAGGAUAUGUUAGUUUACAGUUGAUUGGUUAUUACAUUAUGACAGAAGGGUAGAACAUGAGGAUCACCCAUGUA | 374 | 174 | – | – |
| AGCAGACGAGGAUAUGAUAAAGAUCACAUGAGGAUCACCCAUGUACGCAGGAUACUGCGAUCAGAAGGCGUCUGCU | – | – | 13 | 13.8 |
| AGCAUGUAAGGAUAUGCAACACAGCUUUCAAUCGCUGUGCCGCAGAAGGUACAUGAGGAUCACCCAUGUGCUCC | – | – | 85.5 | 91.2 |
| AGCAUGUGAGGAUAUGCGGACUCCGGUAAAUCUGAAGUCCAGUAGAAGGCACAUGAGGAUCACCCAUGUGAGAU | – | – | 43 | 110 |
| AGCAUGUUAGGAUAUGCGAAGUCAGGACACACACUGACGAAGCAGAAGGAACAUGAGGAUCACCCAUGUAAGCA | – | – | 71.8 | 45.7 |
| AGCGAUGCAGGAUAUCCGCGGCUACACAUGAGGAUCACCCAUGUUAGGGUCGUGUUGCCAGGAGAAGGGCAAGGAU | – | – | 28.8 | 78.1 |
| AGCGUGUGAGGAUAUGCGGACUCCGGUAAAUCUGGAGUCCAGUAGAAGGCACAUGAGGAUCACCCAUGUGAGAU | – | – | 35.8 | 124 |
| AGCUACGUUUCGUAGCAGUGUCAUCGAGAAGGCCUUAAAACAUGAGGAUCACCCAUGUAUGCAUGGGAGGAUAUCGAUGAUACA | 31.7 | 6.98 | – | – |
| AGCUACGUUUCGUAGCAGUGUCAUCGAGAAGGCUCAGAUACAUGAGGAUCACCCAUGUUAACAUGGGAGGAUAUCGAUGAUACA | 65.3 | 8.4 | – | – |
| AGCUAGUACCGAGGAUAUACAUACAUGAGGAUCACCCAUGUAUACAUGAAUAAAUGAGACUACAUGUAGAAGGCGGUACUAGCA | 71.1 | 20 | – | – |
| AGCUAGUCAGGAUAUACGAACAUGUCGAAAGACGUGAGGGAACAUGAGGAUCACCCAUGUAGAAGGGACUAGCA | – | – | 30.6 | 36.2 |
| AGCUAGUCAGGAUAUGCGUGAAGAAUAAAACAAAUAACAACGCAGAAGGGACAUGAGGAUCACCCAUGUUAGCA | – | – | 30.7 | 19.5 |
| AGCUAUUAAUCAGGAUAUAGGGACAUGAGGAUCACCCAUGUGUACAUGAUAAAAUGUGAUCACGUCUAGAAGGGAUUACUAACA | 77 | 79.8 | – | – |
| AGCUGCCGGUCACAUGAGGAUCACCCAUGUAACCUGCAUUCACAGGAUAUGUUGGCUCCUUGCCGGCAGAAGGGUGAAGCGCCG | 371 | 107 | – | – |
| AGCUGGUGACAGCAAGAAGUUUAACAUGAGGAUCACCCAUGUAGAAGGCUGUACGGUUACCGUACAGAGGAUAUACAUAGAAAG | – | – | 43.7 | 57.5 |

| Sequence | apparent Kd [1] [nM] | apparent Kd [2] [nM] | apparent Kd [3] [nM] | apparent Kd [4] [nM] |
| --- | --- | --- | --- | --- |
| AGCUGUGGCCGAGGAUAUCAAGAACCAUGGAAAACCAUGGAACCUUGACAUGAGGAUCACCCAUGUGAGAAGGCGGUCUCAGCA | – | – | 14.4 | 11.7 |
| AGCUGUGGCCGAGGAUAUCUAACAAUCCUAACCGAAAUAUAAUCGGACAUGAGGAUCACCCAUGUAGAGAAGGCGGUCUCAGCA | – | – | 92.4 | 237 |
| AGCUGUGGCCGAGGAUAUCUAAUAACUCAAACCGAAAUAUAAUCGGACAUGAGGAUCACCCAUGUAGAGAAGGCGGUCUCAGCA | – | – | 84.6 | 154 |
| AGCUGUGGCCGAGGAUAUCUGAACUCAAUAACCGAAAUAUAAUCGGACAUGAGGAUCACCCAUGUAGAGAAGGCGGUCUCAGCA | – | – | 34 | 56.5 |
| AGCUGUGGCCGAGGAUAUCUGAACUUUCAAACCGAAAUAUAAUCGGACAUGAGGAUCACCCAUGUAGAGAAGGCGGUCUCAGCA | – | – | 16 | 13.6 |
| AGGAAACAUGAGGAUCACCCAUGUAAAUAUGGGCGAGGAUAUCGAAAGAAAAGAAAGAAACGAGAAGGCGCAAAAG | 324 | 77.7 | – | – |
| AGGAAACAUGAGGAUCACCCAUGUAAGAUAUACACAGGAUAUGCGAAAAGAAACAAAGAAGCAGAAGGGUGGAAAA | 35.1 | 21.2 | – | – |
| AGGACAAGGCAGAAGGGACAUGAGGAUCACCCAUGUACCGUGGUUCAGCAGUCAGGAUAUGCCAUAUGUAAACAUAUCGUAAGA | – | – | 12.1 | 108 |
| AGGAGAAAUGUAGGAUAUGGGCGGAUAUAUGGGCAAAGCGCAUAUAUCCGCCCAGAAGGACAUGAGGAUCACCCAUGUUUCCCU | – | – | 11.1 | 13.3 |
| AGGAGACAUGAGGAUCACCCAUGUGCACGUGGACGAGGAUAUGCUAGUAGAAGAUAGAAUGCAGAAGGCGUAAGAA | 75.7 | 76.8 | – | – |
| AGGAGGUCAGGAUAUGCAUGGCGGGACUUGCGUCGUGGCGUGCAGAAGGGACAUGAGGAUCACCCAUGUGGAGC | – | – | 66.4 | 106 |
| AGGCGACAUGAGGAUCACCCAUGUGAGGAUAUCGAACUCAACUGAGGAGAGAGUAAGGCGAGAAGGCACACAGU | – | – | 22.1 | 36.4 |
| AGGGCGAAAUGGCUCUAUGAGAUGAGAAGGGUAGGAGGGUGGAAGUACAUGAGGAUCACCCAUGUACAGGAUAUCAUGCCGAUU | – | – | 6.42 | 6.4 |
| AGGUCAACCACAGGAUAUGGCUAGCAUAGCUAGCCAGAAGGGUGGUCGUAACCAUGUAAAUACAUGAGGAUCACCCAUGUAUCC | 235 | 66.5 | – | – |
| AGGUGUCCUGAGAGAUUUCUCCACAUGAGGAUCACCCAUGUAGAGGAUAUCGACGCUGUGCGGUUCGAGAAGGCUACACUAAUU | – | – | 6.85 | 42.4 |
| AGGUUGGGAGGAUAUCCAAUAUAUGACAUGAGGAUCACCCAUGUUUCCACUCGUACCUCCGGAGAAGGCCCUUCCA | – | – | 21.7 | 23 |
| AGUAACAGAGGAUAUACUAUUUUAUGUGUUUAUUGUUUUAAACAUGAGGAUCACCCAUGUAGAAGGCUGAAUAA | – | – | 29.4 | 40.5 |
| AGUAACAGAGGAUAUACUAUUUUAUGUGUUUAUUGUUUUGAACAUGAGGAUCACCCAUGUAGAAGGCUGAAUAA | – | – | 24.4 | 28 |
| AGUAACAGAGGAUAUACUGUUUUAUGUGUUUAUUGUUUUGAACAUGAGGAUCACCCAUGUAGAAGGCUGAAUAA | – | – | 23.3 | 20.9 |

| Sequence | apparent Kd [1] [nM] | apparent Kd [2] [nM] | apparent Kd [3] [nM] | apparent Kd [4] [nM] |
| --- | --- | --- | --- | --- |
| AGUACUCAAAGAGUACCCAUACGGACAUGAGGAUCACCCAUGUAGGAUAUGCUACUCAAAGAGUAGUAGAAGGACAUGUUCCUC | – | – | 12.4 | 43.6 |
| AGUAUGAGAGGAUAUACUAAUAAACAUGGAAACAUGAAGGGACAUGAGGAUCACCCAUGUAGAAGGCUCGUACA | – | – | 55.6 | 177 |
| AGUCAGAGAGGAUAUACAUGGGAAAAAAAAGUAAGAUCCCUACAUGAGGAUCACCCAUGUAGAAGGCUCUGACA | – | – | 28.6 | 36 |
| AGUCCAGAAGGAUAUACAUAGGUGAAAAAAAAAAAAAAACUACAUGAGGAUCACCCAUGUAGAAGGUCUGGACA | – | – | 93.5 | 46 |
| AGUGAGCAGACAGGAUAUCCACUCAGGUCUGAGUCAACGACAUGAGGAUCACCCAUGUCCUAAAAGGAGAAGGGUCAUGGUCGU | 198 | 107 | – | – |
| AGUGUAGAGGUGAAGCGAAUUACUGAGGAUAUGACAUGAGGAUCACCCAUGUACACAUCCUCAGGUCAGAAGGCAGUGGUUCUU | – | – | 5.62 | 4.8 |
| AGUGUCAUCGAGAAGGCCUUAGGAACAUGAGGAUCACCCAUGUAACAUGGGAGGAUAUCGAUGAUACAGCUACGUUUCGUAGCA | 6.51 | 4.85 | – | – |
| AGUGUCAUCGAGAAGGCUUCAACAUGAGGAUCACCCAUGUUGUAAUAUGGGAGGAUAUCGAUGAUACAGCUACGUUUCGUAGCA | 7 | 5.03 | – | – |
| AGUGUGUUAGGAUAUCGGAUAUGCUGGAGGAGGUGGAUUUACGAGAAGGAACAUGAGGAUCACCCAUGUAGGAG | – | – | 37.1 | 35.6 |
| AGUUAAUAUCGAGGAUAUCCUCAUAAACAUGAGGAUCACCCAUGUAGAAUGGGAGAAGGCGAUAUUAACAGCAUGUUACAUGCA | 210 | 114 | – | – |
| AGUUGUUCAGGAUAUGGUGUGUUAUACAUGAGGAUCACCCAUGUGGGUCCUGGUUUGGCCUCAGAAGGGAAUGUUG | – | – | 636 | 518 |
| AGUUUGUUUGAGAAGGUGAAGUGGAAACAUGAGGAUCACCCAUGUAUUAGGAAGCCUGGUUUUGUCAAGGAUAUCGGGUAAACA | – | 13.9 | – | – |
| AUAAAACAUGAGGAUCACCCAUGUAGAAACAUGGGAGGAUAUACAAAGACGAAAGUCAAAGUAGAAGGCCUAAAAG | 462 | 311 | – | – |
| AUAAAACAUGAGGAUCACCCAUGUCAACAAAAUCGAGGAUAUGGACAGACUUCGGUCUGUCCAGAAGGCGAAUAAU | 13.7 | 14.6 | – | – |
| AUAAAAGUGACAUGAGGAUCACCCAUGUGAAUUAGUAGUAGCAGAAGGCACGUGGGAAGACCAAGUGAGGAUAUGUAACUUUAG | 625 | 59.2 | – | – |
| AUAACUGUACGAGGAUAUCCAAGGGCAGCCCUAGGAGAAGGCGUACAUGAGGAUCACCCAUGUACUAUAUGGAGUUCGCUCGUG | – | – | 30.7 | 88.4 |
| AUAAUAAAGGAGGAUAUCGUAUCGGAAACGAUACGAGAAGGUCUAACAUGAGGAUCACCCAUGUUCCUCAAAUA | – | – | 43.6 | 68 |
| AUAAUGAGUCAAGGAUAUCCGAGCUGAAUGCUUGGAGAAGGUGACAUGAGGAUCACCCAUGUCUCUCCGAGCAUGGUAUUCUCA | – | – | 28.4 | 26.6 |
